# SENP8 block-1 – blocks human SENP8 cleavage of Nedd8 substrate; recombinant SENP8, Nedd8 substrate fluorescence; inhibition, % at 20 µM; Q96LD8; actives 0.64% (n = 360,000); in the data active = inhibition mostly above about 40%, no sharp cut-off; inactive = mostly below about 27%
# Target sequence (Q96LD8 whole entry, looked up): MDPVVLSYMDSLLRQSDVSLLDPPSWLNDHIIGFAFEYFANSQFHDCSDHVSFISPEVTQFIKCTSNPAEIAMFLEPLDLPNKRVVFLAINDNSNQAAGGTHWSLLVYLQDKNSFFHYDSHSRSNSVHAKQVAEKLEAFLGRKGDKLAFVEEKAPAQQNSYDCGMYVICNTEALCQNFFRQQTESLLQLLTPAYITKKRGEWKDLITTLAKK
# NRP1-CendR mod – NRP-1/CendR interaction modulation | O14786 | FAM-RPARPAR peptide binding to NRP-1, fluorescence polarization | inhibition, % at 25 µM | actives 0.85% (n = 360,000) | AID 602438;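 active = inhibition or corrected inhibition above about 18%, plus a signal ratio from 0.5 to 1.5, limit read from the data, passing the limit was not always enough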
# SENP8 block-2 – inhibitors of human SENP8 protease | AID 2540 | actives 1.2% (n = 330,000) | inhibition, % at 10 µM | purified SENP8, Z-RLRGG-aminoluciferin cleavage, luminescence | Q96LD8; in the data active = inhibition above about 50%
# SENP6 inh – SENP6 protease inhibition; AID 2599; Recombinant SENP6 catalytic domain, aminoluciferin luminescence; inhibition, % at 10 µM; actives 1.8% (n = 330,000);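 active = inhibition above about 50% at the single tested dose, limit read from the data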;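 note: plate controls were DMSO wells with enzyme for no effect and DMSO wells lacking enzyme for full effect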
# SENP7 inh – SENP7 protease inhibition. inhibition, % at 5 µM. AID 434973. actives 1.5% (n = 330,000). Q9BQF6. recombinant SENP7, Z-RLRGG-aminoluciferin luminescence, 40 min;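 active = inhibition above about 50% at the single test dose, limit read from the data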;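 note: plate controls were DMSO with enzyme for no effect and no enzyme buffer wells for full effect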
# Target sequence (Q9BQF6 706-1050 limits assumed): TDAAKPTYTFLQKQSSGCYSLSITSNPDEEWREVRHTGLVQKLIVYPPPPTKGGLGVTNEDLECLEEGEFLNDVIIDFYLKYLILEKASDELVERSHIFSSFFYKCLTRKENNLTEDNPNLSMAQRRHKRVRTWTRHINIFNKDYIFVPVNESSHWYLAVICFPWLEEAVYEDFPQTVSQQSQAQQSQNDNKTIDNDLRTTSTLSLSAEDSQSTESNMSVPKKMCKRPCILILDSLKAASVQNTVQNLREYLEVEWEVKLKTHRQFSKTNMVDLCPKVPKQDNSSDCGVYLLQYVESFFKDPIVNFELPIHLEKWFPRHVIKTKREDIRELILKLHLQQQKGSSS
# SENP1 FRET inh – blocks the human SENP1 SUMO protease catalytic domain. recombinant SENP1 catalytic domain, CyPet-SUMO1-YPet FRET cleavage. inhibition, % at 10 µM. actives 0.21% (n = 360,000). AID 624204;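 active = inhibition at least 30% at 10 µM, raw YFP signal under a set limit, fluorescence ratio 0.5 to 1.5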;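 note: 0% = enzyme with DMSO and 100% = no enzyme wells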
#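 Test system: human SENP1 catalytic domain; medium: Tris pH 8 buffer plus EDTA, NaCl, BME, BSA, NP40, catalase; incubation: 50 min reaction at room temperature; technique: FRET, CFP and YFP emission; controls: no-enzyme low control and enzyme-plus-DMSO high control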
# SENP8 conf – human SENP8 inhibition, confirmed; Recombinant SENP8, Z-RLRGG-aminoluciferin luminescence, 60 min; actives 40% (n = 6,200); shares compounds with SENP7 inh; AID 488912; inhibition, % at 12.5 µM;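 active = mean inhibition across replicates above about 50%, limit read from the data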
# SENP6 conf – confirmation of human SENP6 protease inhibitors. shares compounds with SENP7 inh. recombinant SENP6, Z-RLRGG-aminoluciferin luminescence. inhibition, % at 12.5 µM. actives 58% (n = 6,200). AID 488915
# SENP7 conf – human SENP7 inhibition, confirmed | shares compounds with SENP7 inh | recombinant SENP7, Z-RLRGG-aminoluciferin luminescence, 40 min | inhibition, % at 12.5 µM | actives 69% (n = 6,200)
# Casp3 select – caspase-3 inhibition (SENP selectivity assay); shares compounds with SENP7 inh; purified caspase-3, Z-DEVD-aminoluciferin luminescence, 60 min; inhibition, % at 12.5 µM; actives 60% (n = 6,200);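 active = mean inhibition above about 50%, limit read from the data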;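 note: plate controls were enzyme with DMSO for no effect and wells without caspase-3 for full effect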
# SENP luc ctr – interferes with luciferase luminescence in SENP counter-screen. shares compounds with SENP7 inh. Pre-incubated SENP8/Z-RLRGG-aminoluciferin, luciferase luminescence interference. inhibition, % at 12.5 µM. actives 39% (n = 6,200). AID 488919;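 active = mean inhibition above about 50% when retested at one dose, limit read from the data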;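 note: plate controls were DMSO wells with completed reaction for no effect and substrate without enzyme for full effect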
# An asterisk follows results filed as active; nt = no result given. Compounds with a hit are over-represented: about 3.3% of the library has one in this group of screens.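 Rule for the calls, unless noted: active = mean inhibition above about 50% in the one-dose retest (limit read from the data); inactive = the rest.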
SMILES,SENP8 block-1,NRP1-CendR mod,SENP8 block-2,SENP6 inh,SENP7 inh,SENP1 FRET inh,SENP8 conf,SENP6 conf,SENP7 conf,Casp3 select,SENP luc ctr
COc1cc2sc3ccc(-c4ccc(CN5CCOCC5)cc4)cc3c(=O)c2cc1OC,-498,-13,6,11,11,-150,nt,nt,nt,nt,nt
C[C@@H]1CN([C@@H](C)CO)S(=O)(=O)c2ccc(-c3ccc(C#N)cc3)cc2O[C@@H]1CN(C)Cc1ccccn1,5,-13,nt,nt,nt,2,nt,nt,nt,nt,nt
Cn1c(C(=O)O)cc2cc(Oc3ccccc3)ccc21,-25,8,64*,80*,13,-1,7,66*,82*,71*,72*
COc1ccc(-c2cn(Cc3ccc4ccccc4c3)nn2)cc1,23,-1,-18,-8,-14,2,nt,nt,nt,nt,nt
Cc1cccc(NC(=O)NC(=O)c2ccccc2)n1,10,-12,22,-8,54*,4,10,12,24,15,2
CCCS(=O)(=O)NC(=O)C1(C)CCN(C(=O)c2cc(-c3cccs3)oc2C)C1 (configuration not stated),-16,-10,nt,nt,nt,1,nt,nt,nt,nt,nt
CC1=Nc2ccccc2N=C(NC(=O)CSC(=S)N2CCN(C)CC2)C1c1ccccc1 (configuration not stated),16,0,-12,-22,-5,2,nt,nt,nt,nt,nt
CCOc1cc(/C=C2\SC(=S)N(Nc3ccccc3)C2=O)ccc1O,35,-128,45,85*,44,24,60*,69*,81*,24,55*
COc1cc(NC(=O)c2cccc(Br)c2)nc(OC)n1,11,15,26,54*,37,0,39,36,68*,40,38
CCOC(=O)C1(C)CCN1C(=O)c1ccc2ccccc2c1 (configuration not stated),0,6,nt,nt,nt,1,nt,nt,nt,nt,nt
CCn1cc(/C=C(\NC(=O)c2cc(OC)c(OC)c(OC)c2)C(=O)N2CCOCC2)c2ccccc21,-1,-12,nt,nt,nt,-5,nt,nt,nt,nt,nt
O=[N+]([O-])c1ccc(N2CCN(S(=O)(=O)c3ccc(Cl)cc3)CC2)cc1NCc1cccnc1,39,2,6,0,11,-1,nt,nt,nt,nt,nt
Cc1ccc(NC(=O)c2ccoc2C)cc1C,16,-21,92*,92*,97*,1,-2,94*,101*,96*,93*
Cc1ccc(C(=O)n2c(N)nc3ccccc32)cc1,-30,5,91*,86*,97*,0,90*,95*,101*,96*,66*
CN(C)c1ccc(NC(=O)C[n+]2ccccc2)cc1,10,-2,0,-7,-13,6,nt,nt,nt,nt,nt
Nc1[nH]c(C(=O)c2ccccc2)c(-c2ccc(Cl)cc2)c1C(=O)NCc1ccccc1,11,-9,nt,nt,nt,-4,nt,nt,nt,nt,nt
Cc1ccc(/C=N/Nc2nc3ccccc3s2)o1,-76,6,90*,97*,83*,-24,84*,84*,99*,81*,48
O=C(/C=C/c1ccco1)Nc1ccccc1C(=O)O,-10,-70,88*,93*,83*,-4,93*,94*,101*,97*,93*
CC(=O)NC(c1cccc(F)c1)c1nc(-c2cnn(C)c2)cs1 (configuration not stated),10,1,nt,nt,nt,3,nt,nt,nt,nt,nt
Cc1cccc(C)c1NC(=O)c1cn(-c2ccccc2)nc1-c1ccccc1,17,-6,-3,-2,1,1,nt,nt,nt,nt,nt
COc1cccc(-c2nnc(-c3ccc(C)o3)o2)c1,-299,-12,39,18,56*,1,62*,64*,89*,82*,74*
COc1ccc(NC(=O)C2CCCN(S(=O)(=O)c3cccnc3)C2)c(OC)c1 (configuration not stated),5,0,-7,3,-4,-2,nt,nt,nt,nt,nt
O=C(O)c1ccc(N/N=C/c2cn(Cc3ccc(F)cc3)c3ccccc23)cc1,-431,0,61*,52*,23,-8,7,72*,75*,8,12
COc1cccc(S(=O)(=O)N(C)C[C@H]2Oc3ncc(Br)cc3C(=O)N([C@@H](C)CO)C[C@@H]2C)c1,12,9,nt,nt,nt,0,nt,nt,nt,nt,nt
Cc1ccc(C(=O)Nc2ccc(Cl)cn2)cc1,16,4,59*,75*,59*,0,48,64*,90*,78*,36
SMILES,SENP8 block-1,NRP1-CendR mod,SENP8 block-2,SENP6 inh,SENP7 inh,SENP1 FRET inh,SENP8 conf,SENP6 conf,SENP7 conf,Casp3 select,SENP luc ctr
CCOC(=O)C1CC(=NO)c2ccc(OC)c(OC)c2C1 (configuration not stated),-45,-12,nt,nt,nt,-9,nt,nt,nt,nt,nt
O=C(O)c1ccc(C(=O)C(=O)c2ccccc2)cc1,15,-3,38,66*,17,2,43,40,80*,85*,67*
O=C(O)CN1C(=O)c2cccc3c(Br)ccc1c23,-21,3,7,9,-6,-12,nt,nt,nt,nt,nt
COc1ccc(C(C(=O)NC2CCCC2)n2c(-c3cccs3)nc3ccccc32)cc1 (configuration not stated),-380,9,nt,nt,nt,-4,nt,nt,nt,nt,nt
O=C(c1ccc(-c2nnc(-c3ccccc3)o2)cc1)N1CCCCCC1,14,-8,88*,96*,93*,2,2,50,60*,69*,35
O=C(Nc1ccc2c(c1)OCCO2)c1ccccn1,2,1,82*,89*,89*,-1,89*,89*,100*,97*,92*
CCCCOC(=O)c1ccc(NC(=O)COC(=O)C2CC2C)cc1 (configuration not stated),12,-8,nt,nt,nt,6,nt,nt,nt,nt,nt
CC(=O)/C(N=Nc1ccc(C(=O)O)cc1)=C(\C)O,26,-18,44,76*,67*,1,58*,58*,87*,92*,73*
COc1cccc(C(=O)O[C@H]2[C@H](C)NS(=O)(=O)[C@H]3C[C@@H]4C=C[C@]23O4)c1,8,7,-9,68*,-2,0,11,3,-1,-5,-5
